Results reported in ChEMBL document CHEMBL5230178, “6-Bromoindirubin-3'-oxime derivatives are highly active colistin adjuvants against Klebsiella pneumoniae” (RSC Med Chem, 2023).
Active and inactive are the calls of the source. The rule behind the calls is not given here.

Experiments:
Klebsiella pneumoniae [1] = assay: Antibacterial activity against Klebsiella pneumoniae B9 assessed as inhibition of bacterial growth incubated for 16 hrs by broth microdilution method; assay type: functional
Procedure, shortened: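 Broth microdilution in CAMHB. Six-hour culture diluted to 5×10^5 CFU/mL, compound added from DMSO stock, two-fold serial dilution. MIC is the lowest concentration giving 90% growth inhibition versus untreated wells. Run in duplicate, repeated at least twice.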

Klebsiella pneumoniae [2] = assay: Potentiation of colistin-induced antibacterial activity against colistin resistant Klebsiella pneumoniae B9 assessed as colistin MIC at 5 uM incubated for 16 hrs by broth microdilution method; assay type: functional
Procedure, shortened: (§1)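 Bacteria grown 6 h in CAMHB, diluted to 5×10^5 CFU/mL. Fixed adjuvant concentration added from DMSO stock; an undosed aliquot gives the colistin MIC alone. Colistin serially two-fold diluted in the compound-dosed suspension. MIC taken at 90% growth inhibition versus untreated wells. Fold change is colistin MIC alone over MIC with adjuvant. Duplicate, repeated at least twice.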

Klebsiella pneumoniae [3] = assay: Potentiation of colistin-induced antibacterial activity against colistin-resistant Klebsiella pneumoniae B9 assessed as fold change in colistin MIC at 5 uM incubated for 16 hrs by broth microdilution method; assay type: functional; procedure, shortened: as §1
Klebsiella pneumoniae [4] = assay: Potentiation of colistin-induced antibacterial activity against colistin-resistant Klebsiella pneumoniae B9 assessed as colistin MIC at 3 uM incubated for 16 hrs by broth microdilution method; assay type: functional; procedure, shortened: as §1
Klebsiella pneumoniae [5] = assay: Potentiation of colistin-induced antibacterial activity against colistin-resistant Klebsiella pneumoniae B9 assessed as fold change in colistin MIC at 3 uM incubated for 16 hrs by broth microdilution method; assay type: functional; procedure, shortened: as §1
Klebsiella pneumoniae [6] = assay: Potentiation of colistin-induced antibacterial activity against colistin-resistant Klebsiella pneumoniae B9 assessed as colistin MIC at 1 uM incubated for 16 hrs by broth microdilution method; assay type: functional; procedure, shortened: as §1
Klebsiella pneumoniae [7] = assay: Potentiation of colistin-induced antibacterial activity against colistin-resistant Klebsiella pneumoniae B9 assessed as fold change in colistin MIC at 1 uM incubated for 16 hrs by broth microdilution method; assay type: functional; procedure, shortened: as §1
Klebsiella pneumoniae [8] = assay: Potentiation of colistin-induced antibacterial activity against colistin resistant Klebsiella pneumoniae C3 assessed as colistin MIC at 5 uM incubated for 16 hrs by broth microdilution method; assay type: functional; procedure, shortened: as §1
Klebsiella pneumoniae [9] = assay: Potentiation of colistin-induced antibacterial activity against colistin resistant Klebsiella pneumoniae F9 assessed as colistin MIC at 5 uM incubated for 16 hrs by broth microdilution method; assay type: functional; procedure, shortened: as §1
Klebsiella pneumoniae [10] = assay: Potentiation of colistin-induced antibacterial activity against colistin resistant Klebsiella pneumoniae I2 assessed as colistin MIC at 5 uM incubated for 16 hrs by broth microdilution method; assay type: functional; procedure, shortened: as §1
Klebsiella pneumoniae [11] = assay: Potentiation of colistin-induced antibacterial activity against colistin resistant Klebsiella pneumoniae F2210291 harbouring mcr-1 gene assessed as colistin MIC at 5 uM incubated for 16 hrs by broth microdilution method; assay type: functional; procedure, shortened: as §1
Acinetobacter baumannii [12] = assay: Antimicrobial activity against colistin resistant Acinetobacter baumannii 3941 assessed as inhibition of microbial growth incubated for 16 hrs by broth microdilution method; assay type: functional, organism-based
Procedure, shortened: (§2)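 Bacteria grown 6 h in cation-adjusted Mueller Hinton broth (CAMHB), subcultured to 5×10^5 CFU/mL. Compound added from DMSO stock and serially two-fold diluted in the culture. Incubated stationary at 37 °C for 16 h. MIC taken as the lowest concentration giving 90% growth inhibition versus untreated wells. Duplicate, repeated at least twice.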

Escherichia coli [13] = assay: Antimicrobial activity against colistin resistant Escherichia coli 25922 harbouring mcr-1 gene assessed as inhibition of microbial growth incubated for 16 hrs by broth microdilution method; assay type: functional, organism-based; procedure, shortened: as §2
Pseudomonas aeruginosa [14] = assay: Antimicrobial activity against colistin resistant Pseudomonas aeruginosa TRPA 162 assessed as inhibition of microbial growth incubated for 16 hrs by broth microdilution method; assay type: functional, organism-based; procedure, shortened: as §2
Acinetobacter baumannii [15] = assay: Potentiation of colistin-induced antimicrobial activity against colistin resistant Acinetobacter baumannii 3941 assessed as assessed as colistin MIC at 5 uM incubated for 16 hrs by broth microdilution method; assay type: functional; procedure, shortened: as §1
Pseudomonas aeruginosa [16] = assay: Potentiation of colistin-induced antimicrobial activity against colistin-resistant Pseudomonas aeruginosa TRPA 162 assessed as colistin MIC at 5 uM incubated for 16 hrs by broth microdilution method; assay type: functional; procedure, shortened: as §1
Escherichia coli [17] = assay: Potentiation of colistin-induced antimicrobial activity against colistin resistant Escherichia coli 25922 harbouring mcr-1 gene assessed as colistin MIC at 5 uM incubated for 16 hrs by broth microdilution method; assay type: functional; procedure, shortened: as §1
Klebsiella pneumoniae [18] = assay: Antibacterial activity against Klebsiella pneumoniae B9 assessed as inhibition of bacterial growth at 5 uM measured upto 24 hrs by time-kill assay; assay type: functional, organism-based
Procedure, shortened: (§3)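 Overnight CAMHB culture subcultured to 5×10^5 CFU/mL in fresh CAMHB, split into 4 mL aliquots. Dosed with carrier only, adjuvant, colistin, or adjuvant plus colistin. Shaken at 37 °C. At 2, 4, 6, 8 and 24 h, 100 µL sampled, ten-fold serially diluted in CAMHB up to 7 times, plated on LB Lennox agar, incubated overnight at 37 °C, colonies counted.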

Klebsiella pneumoniae [19] = assay: Synergistic antibacterial activity against Klebsiella pneumoniae B9 assessed as reduction in colony forming unit measured per ml at 5 uM measured after 8 hrs in the presence of 0.5 ug/ml of colistin by time-kill assay; assay type: functional; procedure, shortened: as §3
Klebsiella pneumoniae [20] = assay: Synergistic antibacterial activity against Klebsiella pneumoniae B9 assessed as reduction in colony forming unit measured per ml at 5 uM measured after 2 hrs in the presence of 2 ug/ml of colistin by time-kill assay; assay type: functional; procedure, shortened: as §3
Klebsiella pneumoniae [21] = assay: Synergistic antibacterial activity against Klebsiella pneumoniae B9 assessed as reduction in colony forming unit measured per ml at 5 uM measured after 24 hrs in the presence of 2 ug/ml of colistin by time-kill assay; assay type: functional; procedure, shortened: as §3
Klebsiella pneumoniae [22] = assay: Synergistic antibacterial activity against Klebsiella pneumoniae B9 assessed as reduction in colony forming unit at 5 uM measured at 6 to 24 hrs in the presence of 4 ug/ml of colistin by time-kill assay; assay type: functional, organism-based; conditions: time 6-24 hrs; procedure, shortened: as §3
[23] = Hemolytic activity in sheep RBC assessed as hemolysis upto 400 uM incubated for 1 hrs by UV-Vis spectrophotometric analysis; assay type: toxicity, cell-based, Ovis aries; conditions: erythrocyte
Procedure, shortened: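 Defibrinated sheep blood cells washed three times in PBS by centrifugation (10 min, 10,000 rpm), resuspended in 10 mL PBS, compound added. PBS served as 0% lysis and 1% Triton X-100 as 100% lysis. Shaken at 200 rpm, 37 °C, 1 h, then centrifuged. Supernatant diluted 40-fold in water, absorbance read at 540 nm.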

Klebsiella pneumoniae [24] = assay: Induction of drug resistance in colistin-resistant Klebsiella pneumoniae B9 assessed as lipid A modification of LPS at 5 uM incubated for 8 hrs by MALDI-TOF analysis; assay type: functional, organism-based
Procedure, shortened: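 K. pneumoniae B9 grown 18 h at 37 °C in CAMHB, subcultured to 1×10^6 CFU in 120 mL CAMHB. Left untreated or dosed at 5 μM for 8 h, in duplicate. Cells pelleted, washed with endotoxin-free water, and extracted on-plate with 70% citric acid at 110 °C for 30 min. Norharmane matrix applied, then MALDI-TOF in negative ion mode.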

For `O=C1Nc2cc(Br)ccc2/C1=C1/Nc2cc(Cl)ccc2/C1=N\O`, the MIC (Klebsiella pneumoniae [1]) was > 200 µM, the MIC (Klebsiella pneumoniae [2]) was 0.5 µg/mL and the “fold change (FC)” value (Klebsiella pneumoniae [3]) was 1024. For the same molecule, the MIC (Klebsiella pneumoniae [4]) was 1 µg/mL, the “fold change (FC)” value (Klebsiella pneumoniae [5]) was 256 and the MIC (Klebsiella pneumoniae [6]) was 16 µg/mL. For the same molecule, the “fold change (FC)” value (Klebsiella pneumoniae [7]) was 32, the MIC (Klebsiella pneumoniae [8]) was 1 µg/mL and the MIC (Klebsiella pneumoniae [9]) was 2 µg/mL. The MIC (Klebsiella pneumoniae [10]) was 2 µg/mL, the MIC (Klebsiella pneumoniae [11]) was 1 µg/mL and the Activity (Acinetobacter baumannii [12]) was “inactive”. The Activity (Escherichia coli [13]) was “inactive”, the Activity (Pseudomonas aeruginosa [14]) was “inactive” and the MIC (Acinetobacter baumannii [15]) was > 16 µg/mL. For the same molecule, the MIC (Pseudomonas aeruginosa [16]) was > 16 µg/mL, the MIC (Escherichia coli [17]) was 2 µg/mL and the Activity (Klebsiella pneumoniae [18]) was “inactive”. The “log(activity)” value (Klebsiella pneumoniae [19]) was 1, the “log(activity)” value (Klebsiella pneumoniae [20]) was 2 and the “log(activity)” value (Klebsiella pneumoniae [21]) was 1. For the same molecule, the Activity (Klebsiella pneumoniae [22]) was “Active”, the Activity [23] was “Non-Toxic” and the Activity (Klebsiella pneumoniae [24]) was “inactive”.
